A value given as a limit tells only on which side of the number the result lay.

The results in this text go back to ChEMBL document CHEMBL2029214, “Radiosynthesis and evaluation of an (18)F-labeled positron emission tomography (PET) radioligand for brain histamine subtype-3 receptors based on a nonimidazole 2-aminoethylbenzofuran chemotype” (J Med Chem, 2012).

Assay [1] has as its target Histamine receptor H3 (Macaca mulatta) (UniProt Q865E1). The assay is described as follows: Induction of histamine H3 receptor-mediated drug uptake in rhesus monkey brain by PET imaging. Summed up: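 Male rhesus monkeys (7.3 ± 0.8 kg; n = 4 baseline), ketamine 10 mg/kg i.m. then 1.5% isoflurane in O2. […] [18F]ligand given i.v. Focus 220 microPET, 180 min (one scan 120 min), 45 frames 30 s–5 min, scatter/attenuation corrected, decay-corrected; template-normalized regions; uptake as SUV.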

Assay [2] deals with Beta-3 adrenergic receptor (Homo sapiens, UniProt P13945). The experiment in a line: Binding affinity to human recombinant beta3 adrenergic receptor.
Beta-3 adrenergic receptor, sequence (P13945 whole entry): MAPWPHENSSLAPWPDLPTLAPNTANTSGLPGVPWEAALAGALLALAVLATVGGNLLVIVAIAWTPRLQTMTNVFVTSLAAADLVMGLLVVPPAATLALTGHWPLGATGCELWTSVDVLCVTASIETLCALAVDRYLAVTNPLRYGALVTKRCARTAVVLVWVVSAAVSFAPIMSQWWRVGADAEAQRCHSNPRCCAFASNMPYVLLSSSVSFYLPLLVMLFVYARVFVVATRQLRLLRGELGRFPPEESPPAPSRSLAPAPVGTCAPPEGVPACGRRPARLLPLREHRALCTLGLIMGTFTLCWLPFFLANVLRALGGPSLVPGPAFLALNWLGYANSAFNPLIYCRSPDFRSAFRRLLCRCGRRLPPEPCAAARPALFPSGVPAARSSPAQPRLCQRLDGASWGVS
Assay [3] has as its target Muscarinic acetylcholine receptor M4 (Homo sapiens, UniProt P08173). The assay is described as follows: Binding affinity to human recombinant M4 receptor.
The target of assay [4] is Alpha-1D adrenergic receptor (Homo sapiens, UniProt P25100). The experiment in a line: Binding affinity to human recombinant alpha1D adrenergic receptor.
The target in assay [5] is 5-hydroxytryptamine receptor 2A (Homo sapiens, UniProt P28223). The assay is described as follows: Binding affinity to human recombinant 5HT2A receptor. Summed up: (§1)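 Ki values were taken from in vitro competitive binding assays against each human recombinant receptor.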
Assay [6] concerns the target D(3) dopamine receptor (Homo sapiens, UniProt P35462). The assay is described as follows: Binding affinity to human recombinant Dopamine D3 receptor.
Assay [7] addresses 5-hydroxytryptamine receptor 1D (Homo sapiens, UniProt P28221). The assay is described as follows: Binding affinity to human recombinant 5HT1D receptor. A digest of the protocol: as §1
In assay [8] the target is Histamine H1 receptor (Homo sapiens, UniProt P35367). The assay is described as follows: Binding affinity to human recombinant H1 receptor.
Assay [9] deals with Histamine H2 receptor (Homo sapiens, UniProt P25021). The assay is described as follows: Binding affinity to human recombinant H2 receptor.
Histamine H2 receptor, sequence (P25021 whole entry): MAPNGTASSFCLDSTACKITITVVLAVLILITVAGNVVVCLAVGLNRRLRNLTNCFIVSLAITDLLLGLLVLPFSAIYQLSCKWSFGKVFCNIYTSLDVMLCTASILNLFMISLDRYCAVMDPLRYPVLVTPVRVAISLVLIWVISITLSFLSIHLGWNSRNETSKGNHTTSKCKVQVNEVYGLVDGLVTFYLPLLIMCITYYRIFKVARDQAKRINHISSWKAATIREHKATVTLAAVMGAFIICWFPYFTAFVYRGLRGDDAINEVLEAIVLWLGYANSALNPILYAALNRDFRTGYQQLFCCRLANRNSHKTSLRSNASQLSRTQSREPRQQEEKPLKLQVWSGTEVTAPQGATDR
For assay [10], the target named is Alpha-2B adrenergic receptor (Homo sapiens, UniProt P18089). The experiment in a line: Binding affinity to human recombinant alpha2B adrenergic receptor.
Assay [11] concerns the target 5-hydroxytryptamine receptor 3A (Homo sapiens, UniProt P46098). The assay is described as follows: Binding affinity to human recombinant 5HT3 receptor.
In assay [12] the target is 5-hydroxytryptamine receptor 1B (Homo sapiens, UniProt P28222). The experiment in a line: Binding affinity to human recombinant 5HT1B receptor.
Assay [13] has as its target 5-hydroxytryptamine receptor 1E (Homo sapiens, UniProt P28566). The experiment in a line: Binding affinity to human recombinant 5HT1E receptor.
Assay [14] has as its target 5-hydroxytryptamine receptor 2C (Homo sapiens, UniProt P28335). The experiment in a line: Binding affinity to human recombinant 5HT2C receptor.
Assay [15] addresses Histamine H4 receptor (Homo sapiens, UniProt Q9H3N8). The assay is described as follows: Binding affinity to human recombinant H4 receptor.
The target in assay [16] is Beta-1 adrenergic receptor (Homo sapiens, UniProt P08588). The experiment in a line: Binding affinity to human recombinant beta1 adrenergic receptor.
Beta-1 adrenergic receptor, sequence (P08588 whole entry): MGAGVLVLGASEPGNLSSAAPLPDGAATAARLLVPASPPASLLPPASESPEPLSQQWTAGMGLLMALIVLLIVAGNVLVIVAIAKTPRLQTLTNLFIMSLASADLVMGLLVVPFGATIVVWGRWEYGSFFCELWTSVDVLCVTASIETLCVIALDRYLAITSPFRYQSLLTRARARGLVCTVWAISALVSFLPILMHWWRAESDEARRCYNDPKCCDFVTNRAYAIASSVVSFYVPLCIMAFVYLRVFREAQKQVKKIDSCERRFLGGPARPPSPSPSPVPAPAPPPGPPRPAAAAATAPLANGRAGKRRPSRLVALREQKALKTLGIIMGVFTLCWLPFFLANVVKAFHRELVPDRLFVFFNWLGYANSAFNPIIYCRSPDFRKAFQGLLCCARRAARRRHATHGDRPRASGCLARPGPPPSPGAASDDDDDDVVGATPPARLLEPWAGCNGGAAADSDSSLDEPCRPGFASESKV
Assay [17] has as its target D(1B) dopamine receptor (Homo sapiens, UniProt P21918). The experiment in a line: Binding affinity to human recombinant Dopamine D5 receptor.
For assay [18], the target named is Alpha-2C adrenergic receptor (Homo sapiens, UniProt P18825). The assay is described as follows: Binding affinity to human recombinant alpha2C adrenergic receptor.
Assay [19] deals with Muscarinic acetylcholine receptor M5 (Homo sapiens, UniProt P08912). The experiment in a line: Binding affinity to human recombinant M5 receptor. Summed up:
as §1

The target in assay [20] is D(2) dopamine receptor (Homo sapiens, UniProt P14416). The assay is described as follows: Binding affinity to human recombinant Dopamine D2 receptor.
Assay [21] addresses Muscarinic acetylcholine receptor M3 (Homo sapiens, UniProt P20309). The experiment in a line: Binding affinity to human recombinant M3 receptor.
The target of assay [22] is Sodium-dependent noradrenaline transporter (Homo sapiens, UniProt P23975). The experiment in a line: Binding affinity to human recombinant NET.
Sodium-dependent noradrenaline transporter, sequence (P23975 whole entry): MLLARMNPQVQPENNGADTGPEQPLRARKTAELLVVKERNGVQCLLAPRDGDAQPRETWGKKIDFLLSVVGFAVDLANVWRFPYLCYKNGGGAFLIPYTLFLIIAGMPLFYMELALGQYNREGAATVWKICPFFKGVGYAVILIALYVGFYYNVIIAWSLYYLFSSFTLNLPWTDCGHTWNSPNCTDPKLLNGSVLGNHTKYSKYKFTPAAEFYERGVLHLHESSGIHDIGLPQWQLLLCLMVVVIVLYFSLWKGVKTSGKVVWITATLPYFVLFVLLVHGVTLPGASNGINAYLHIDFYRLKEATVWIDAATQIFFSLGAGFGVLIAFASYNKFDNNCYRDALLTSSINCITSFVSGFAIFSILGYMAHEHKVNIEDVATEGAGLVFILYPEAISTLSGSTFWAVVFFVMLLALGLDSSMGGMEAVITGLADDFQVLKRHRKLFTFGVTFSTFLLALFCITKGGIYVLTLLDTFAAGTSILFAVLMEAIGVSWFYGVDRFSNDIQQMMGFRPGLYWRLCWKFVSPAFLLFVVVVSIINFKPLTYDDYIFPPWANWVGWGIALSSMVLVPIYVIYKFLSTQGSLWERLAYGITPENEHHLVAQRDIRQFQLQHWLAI
Assay [23] has as its target 5-hydroxytryptamine receptor 2B (Homo sapiens, UniProt P41595). The assay is described as follows: Binding affinity to human recombinant 5HT2B receptor.
For assay [24], the target named is Sigma non-opioid intracellular receptor 1 (Homo sapiens, UniProt Q99720). The assay is described as follows: Binding affinity to human recombinant sigma1 receptor.
The target in assay [25] is 5-hydroxytryptamine receptor 1A (Homo sapiens, UniProt P08908). The assay is described as follows: Binding affinity to human recombinant 5HT1A receptor.
5-hydroxytryptamine receptor 1A, sequence (P08908 whole entry): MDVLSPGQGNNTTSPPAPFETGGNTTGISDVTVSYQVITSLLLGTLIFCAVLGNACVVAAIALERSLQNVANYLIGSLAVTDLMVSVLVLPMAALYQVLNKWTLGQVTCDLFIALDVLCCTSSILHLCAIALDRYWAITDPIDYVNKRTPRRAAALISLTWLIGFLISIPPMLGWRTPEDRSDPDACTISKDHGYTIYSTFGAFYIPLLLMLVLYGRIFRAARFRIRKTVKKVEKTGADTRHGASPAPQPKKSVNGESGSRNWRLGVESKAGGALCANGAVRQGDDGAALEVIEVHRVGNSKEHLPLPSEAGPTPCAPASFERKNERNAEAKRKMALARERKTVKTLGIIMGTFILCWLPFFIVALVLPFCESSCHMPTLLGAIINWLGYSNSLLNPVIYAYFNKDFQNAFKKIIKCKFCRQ
The target of assay [26] is Muscarinic acetylcholine receptor M2 (Homo sapiens, UniProt P08172). The assay is described as follows: Binding affinity to human recombinant M2 receptor.
In assay [27] the target is 5-hydroxytryptamine receptor 7 (Homo sapiens, UniProt P34969). The assay is described as follows: Binding affinity to human recombinant 5HT7 receptor.
For assay [28], the target named is Muscarinic acetylcholine receptor M1 (Homo sapiens, UniProt P11229). The experiment in a line: Binding affinity to human recombinant M1 receptor.
The target of assay [29] is 5-hydroxytryptamine receptor 6 (Homo sapiens, UniProt P50406). The assay is described as follows: Binding affinity to human recombinant 5HT6 receptor.
Assay [30] addresses Alpha-2A adrenergic receptor (Homo sapiens, UniProt P08913). The assay is described as follows: Binding affinity to human recombinant alpha2A adrenergic receptor.
Assay [31] has as its target Alpha-1B adrenergic receptor (Homo sapiens, UniProt P35368). The assay is described as follows: Binding affinity to human recombinant alpha1B adrenergic receptor.
For assay [32], the target named is Sodium-dependent serotonin transporter (Homo sapiens, UniProt P31645). The assay is described as follows: Binding affinity to human recombinant SERT.
Assay [33] deals with Alpha-1A adrenergic receptor (Homo sapiens, UniProt P35348). The experiment in a line: Binding affinity to human recombinant alpha1A adrenergic receptor.
The target of assay [34] is D(1A) dopamine receptor (Homo sapiens, UniProt P21728). The assay is described as follows: Binding affinity to human recombinant Dopamine D1 receptor.
D(1A) dopamine receptor, sequence (P21728 whole entry): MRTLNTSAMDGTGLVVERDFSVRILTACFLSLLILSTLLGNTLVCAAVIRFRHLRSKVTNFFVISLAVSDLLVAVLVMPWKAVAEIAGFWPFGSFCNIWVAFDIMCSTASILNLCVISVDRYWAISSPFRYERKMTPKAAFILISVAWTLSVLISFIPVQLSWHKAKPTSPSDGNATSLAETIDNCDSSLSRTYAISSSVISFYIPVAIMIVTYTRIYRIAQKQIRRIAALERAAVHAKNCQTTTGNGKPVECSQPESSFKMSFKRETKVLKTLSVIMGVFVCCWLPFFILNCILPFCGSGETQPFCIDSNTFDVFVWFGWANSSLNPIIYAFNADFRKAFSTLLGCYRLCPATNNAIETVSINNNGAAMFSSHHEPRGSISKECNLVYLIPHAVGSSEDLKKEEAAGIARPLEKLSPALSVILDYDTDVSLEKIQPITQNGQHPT
Assay [35] addresses Beta-2 adrenergic receptor (Homo sapiens, UniProt P07550). The assay is described as follows: Binding affinity to human recombinant beta2 adrenergic receptor.
Assay [36] deals with Sodium-dependent dopamine transporter (Homo sapiens, UniProt Q01959). The assay is described as follows: Binding affinity to human recombinant DAT.
Sodium-dependent dopamine transporter, sequence (Q01959 whole entry): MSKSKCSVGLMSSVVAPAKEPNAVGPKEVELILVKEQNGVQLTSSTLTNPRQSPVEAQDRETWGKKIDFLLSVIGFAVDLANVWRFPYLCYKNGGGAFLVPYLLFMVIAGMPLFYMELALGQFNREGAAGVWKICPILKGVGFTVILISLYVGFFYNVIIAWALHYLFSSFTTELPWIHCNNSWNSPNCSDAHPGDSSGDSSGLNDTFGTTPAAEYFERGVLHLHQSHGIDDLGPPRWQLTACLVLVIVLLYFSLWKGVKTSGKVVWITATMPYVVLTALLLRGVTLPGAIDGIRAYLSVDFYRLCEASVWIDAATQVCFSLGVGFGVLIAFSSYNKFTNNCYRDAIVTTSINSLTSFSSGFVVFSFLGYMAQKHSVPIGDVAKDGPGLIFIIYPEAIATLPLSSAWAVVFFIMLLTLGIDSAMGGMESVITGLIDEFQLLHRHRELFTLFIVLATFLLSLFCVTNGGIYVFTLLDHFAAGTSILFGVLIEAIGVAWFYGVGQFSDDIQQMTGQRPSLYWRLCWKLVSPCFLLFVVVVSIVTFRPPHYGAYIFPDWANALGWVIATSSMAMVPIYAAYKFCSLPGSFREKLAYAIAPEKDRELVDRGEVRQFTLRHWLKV
The target in assay [37] is D(4) dopamine receptor (Homo sapiens, UniProt P21917). The experiment in a line: Binding affinity to human recombinant Dopamine D4 receptor.
The target of assay [38] is Histamine H3 receptor (Homo sapiens, UniProt Q9Y5N1). The assay is described as follows: Binding affinity to human recombinant H3 receptor expressed in HEK293T cells. Format: cell-based, HEK-293T.

5-hydroxytryptamine receptor 1E, sequence (P28566 whole entry): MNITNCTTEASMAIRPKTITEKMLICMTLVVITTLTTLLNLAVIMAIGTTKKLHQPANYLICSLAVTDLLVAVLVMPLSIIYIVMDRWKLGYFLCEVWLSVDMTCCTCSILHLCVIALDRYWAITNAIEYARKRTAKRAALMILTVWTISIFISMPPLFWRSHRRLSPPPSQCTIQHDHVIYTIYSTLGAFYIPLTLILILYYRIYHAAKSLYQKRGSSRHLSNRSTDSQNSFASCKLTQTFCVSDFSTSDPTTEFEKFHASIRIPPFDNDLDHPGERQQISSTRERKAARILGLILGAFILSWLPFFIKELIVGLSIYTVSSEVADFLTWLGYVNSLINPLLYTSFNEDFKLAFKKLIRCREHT
Histamine H4 receptor, sequence (Q9H3N8 whole entry): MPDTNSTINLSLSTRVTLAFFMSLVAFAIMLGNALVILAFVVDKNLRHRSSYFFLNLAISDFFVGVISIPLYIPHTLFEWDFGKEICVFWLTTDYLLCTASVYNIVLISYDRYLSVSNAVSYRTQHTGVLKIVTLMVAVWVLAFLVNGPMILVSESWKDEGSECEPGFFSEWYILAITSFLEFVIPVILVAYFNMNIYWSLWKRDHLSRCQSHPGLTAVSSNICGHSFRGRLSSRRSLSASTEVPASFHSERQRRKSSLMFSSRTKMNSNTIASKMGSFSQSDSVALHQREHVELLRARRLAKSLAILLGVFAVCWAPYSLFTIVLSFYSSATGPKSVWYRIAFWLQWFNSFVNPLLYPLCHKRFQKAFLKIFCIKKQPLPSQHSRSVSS
5-hydroxytryptamine receptor 2C, sequence (P28335 whole entry): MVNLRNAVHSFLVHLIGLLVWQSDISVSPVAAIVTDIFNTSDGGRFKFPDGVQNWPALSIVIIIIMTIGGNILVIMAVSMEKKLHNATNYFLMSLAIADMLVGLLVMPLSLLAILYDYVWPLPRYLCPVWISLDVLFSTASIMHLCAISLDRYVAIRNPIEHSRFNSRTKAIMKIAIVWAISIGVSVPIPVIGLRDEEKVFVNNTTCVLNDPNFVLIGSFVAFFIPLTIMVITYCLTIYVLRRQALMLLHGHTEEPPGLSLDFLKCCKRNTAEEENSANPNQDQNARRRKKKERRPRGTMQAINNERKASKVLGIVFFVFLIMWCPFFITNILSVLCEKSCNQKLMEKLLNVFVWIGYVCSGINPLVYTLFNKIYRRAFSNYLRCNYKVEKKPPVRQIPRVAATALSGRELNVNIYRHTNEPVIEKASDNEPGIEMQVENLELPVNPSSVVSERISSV
5-hydroxytryptamine receptor 1D, sequence (P28221 whole entry): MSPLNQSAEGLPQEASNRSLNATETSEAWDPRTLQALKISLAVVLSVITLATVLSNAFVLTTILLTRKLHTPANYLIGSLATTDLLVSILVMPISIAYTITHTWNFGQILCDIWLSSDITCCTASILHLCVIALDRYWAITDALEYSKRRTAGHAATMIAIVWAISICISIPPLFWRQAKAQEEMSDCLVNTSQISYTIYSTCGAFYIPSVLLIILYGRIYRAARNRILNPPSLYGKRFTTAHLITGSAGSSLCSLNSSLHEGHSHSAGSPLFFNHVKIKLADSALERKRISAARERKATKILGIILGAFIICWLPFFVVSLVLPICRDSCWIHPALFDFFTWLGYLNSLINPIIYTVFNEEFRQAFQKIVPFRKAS

Take `CNC(=O)c1ccc(Oc2ccc3c(c2)CCN(C2CCC2)CC3)nc1`: the Activity in assay [1] is more than 90%.

The compound `COc1ccc2c(c1)C(=O)O[C@]21CC[C@H](C(=O)N(C)CCN2CCCCC2)CC1` returned an Activity in [1] of 83%.

The term Ki denotes the equilibrium dissociation constant of an inhibitor or competing ligand from its target. On to `C[C@@H]1CCCN1CCc1cc2cc(C(=O)c3ccc(F)cc3)ccc2o1`, for which the Ki in assay [2] is more than 10 µM; in [3] it was 0.351 µM; in assay [4], more than 10 µM; in assay [5], 2.72 µM; in [6] it was more than 10 µM; in assay [7], 6.38 µM. The Ki in assay [8] is 5.44 µM; in assay [9], 1.71 µM; in [10], more than 10 µM; in [11] it was more than 10 µM; in [12] it was more than 10 µM; in [13], more than 10 µM. Further, the Ki in [14] was more than 10 µM; in [15], more than 10 µM; in assay [16], more than 10 µM; in assay [17], more than 10 µM; in assay [18] it was more than 10 µM; in [19], 0.437 µM. Moreover, the inhibitory constant (Ki) in [20] is more than 10 µM; in assay [21], 0.204 µM; in [22], more than 10 µM; in [23] it was 3.15 µM; in [24], more than 10 µM; in assay [25], 0.432 µM. Further, the Ki is 0.462 µM in assay [26]; more than 10 µM in assay [27]; 3.27 µM in assay [28]; more than 10 µM in assay [29]; more than 10 µM in assay [30]; more than 10 µM in assay [31]. In addition, the Ki in assay [32], in assay [33], in [34], in assay [35], in assay [36] and in [37] was more than 10 µM throughout.

On to `C[C@@H]1CCCN1CCc1cc2cc(C(=O)c3ccc([N+](=O)[O-])cc3)ccc2o1`, for which the inhibition constant Ki in assay [2] is more than 10 µM; in [3] it was 0.415 µM; in [4] it was more than 10 µM; in assay [5], 1.36 µM; in [6], more than 10 µM; in assay [7] it was 5.24 µM. Also, the Ki was 7.05 µM in [8]; 0.923 µM in [9]; 0.0004 µM in assay [38]; more than 10 µM in [10]; more than 10 µM in assay [11]; more than 10 µM in assay [12]. Moreover, the Ki in assay [13], in assay [14], in assay [15], in assay [16], in assay [17] and in assay [18] was more than 10 µM in each case. Besides, the Ki in assay [19] was 0.336 µM; in [20], more than 10 µM; in assay [21], 0.512 µM; in [22], more than 10 µM; in [23] it was more than 10 µM; in [24] it was more than 10 µM. Moreover, the Ki in [25] is more than 10 µM; in assay [26] it was 0.681 µM; in assay [27], more than 10 µM; in [28] it was 0.931 µM; in assay [29], more than 10 µM; in assay [30], more than 10 µM. Besides, the inhibition constant Ki in [31] is more than 10 µM; in assay [32], more than 10 µM; in [33] it was more than 10 µM; in assay [34] it was more than 10 µM; in [35] it was more than 10 µM; in assay [36], 0.137 µM. For the same compound, the inhibition constant Ki in [37] is more than 10 µM.
